Screening results (PubChem BioAssay)
This is a sample that favours compounds with a hit; in the whole collection about 2.6% have one here.
SKN-1 block = C. elegans SKN-1 inhibition. C. elegans VP596 Pgst-4::GFP/RFP ratio, acrylamide-induced, 24 h. AID 624304. actives 0.49% (n = 360,000). inhibition, % at 21.8 µM;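 active = interference check ratio from 0.5 to 1.5 plus GFP to RFP signal ratio inhibition reaching or exceeding a fixed threshold, cut at about 30% in these data, passing the limit was not always enough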
Rce1 inhib = yeast Ras-converting enzyme inhibition | Q03530 | yeast membranes, quenched prenylated peptide cleavage fluorescence | calls only | actives 0.27% (n = 290,000);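 active = fall in fluorescence gain of 50% or more versus controls, with final raw signal at or below 3038400; inconclusive = same 50% fall but final raw signal above 3038400; inactive = fall in fluorescence gain under 50%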;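 note: plate controls were neutral control wells for no effect and wells lacking membranes for full effect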
Target sequence (Q03530 whole entry, looked up): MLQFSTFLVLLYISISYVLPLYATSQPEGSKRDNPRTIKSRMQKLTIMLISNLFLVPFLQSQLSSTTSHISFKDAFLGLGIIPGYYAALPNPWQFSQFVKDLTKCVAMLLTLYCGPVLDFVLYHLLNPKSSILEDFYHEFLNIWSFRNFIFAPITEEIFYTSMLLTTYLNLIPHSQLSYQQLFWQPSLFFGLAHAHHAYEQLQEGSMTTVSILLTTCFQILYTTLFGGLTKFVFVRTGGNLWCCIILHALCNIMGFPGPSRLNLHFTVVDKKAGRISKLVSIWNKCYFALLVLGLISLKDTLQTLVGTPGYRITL
GRK2 aptamer HTS = inhibitors of human GRK2 displacing RNA aptamer; P25098; bead flow cytometry, FAM-aptamer displacement from GRK2; inhibition of aptamer binding, % at 10 µM; actives 0.59% (n = 330,000);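 active = inhibition of aptamer binding above 40%, roughly 3 SD of noise, on plates passing a quality check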;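 note: median bead fluorescence of bound FAM aptamer so fluorescent compounds give negative values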
Myeloid diff MLP = compounds promoting myeloid differentiation; actives 1% (n = 360,000); ER-HoxA9 myeloid progenitors, lysozyme-GFP differentiation, flow cytometry; AID 624256; calls only at 10 µM;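 active = normalized GFP-positive differentiation at or above the plate's own cutoff, the solvent-only control mean plus 3 SD; inconclusive = no clear call, values can overlap the other calls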;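 note: cells exposed to compound for four days before flow analysis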
T cell HTS = modulates CD8 T cell binding to vesicles | response (vesicle binding), % at 7 µM | AID 2052 | 2C CD8+ T cell-vesicle binding, flow cytometry; stronger effect = lower value | actives 0.068% (n = 330,000);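 active = response, share of CD8 T cells binding vesicles, and their 90th percentile fluorescence all below set limits, cut at about 80% in these data, passing the limit was not always enough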;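 note: values below 100% mean blocked vesicle binding to the CD8+ T cells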
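System: murine 2C transgenic CD8+ T lymphocytes; also added: QL9-loaded Drosophila micro-vesicles; times: binding 1.5 h at 37 °C; measured by: flow cytometry, PE anti-B7-1 (FL2) versus Alexa647 anti-CD8 (FL8), PFA-fixed; control set: Peptide-free naked vesicles (low) and QL9 vesicles with 0.7% DMSO vehicle (high)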
Rin1-Abl PPI inh = inhibitors of human Rin1-Abl protein interaction; inhibition, % at 7.35 µM; TR-FRET Rin1/Abl binding, biochemical; actives 0.4% (n = 360,000); P00519+Q13671; in the data active = inhibition above about 5%, passing the limit was not always enough
Rin1-Abl confirm = confirmation of inhibitors of human Rin1-Abl interaction; shares compounds with Rin1-Abl PPI inh; TR-FRET Rin1-Abl binding, purified proteins; inhibition, % at 7.35 µM; actives 49% (n = 1,300); AID 602124
GFP quench = GFP fluorescence interference artifact. inhibitors/quenchers counterscreen. shares compounds with Rin1-Abl PPI inh. inhibition, % at 6.75 µM. actives 8.5% (n = 1,300). AID 602125;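 note: ABL1-eGFP fusion protein alone without its partner RIN1-SBP; 0% = protein with vehicle and 100% = wells lacking protein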
GFP quench dose = GFP fluorescence interference dose response; shares compounds with Rin1-Abl PPI inh; GFP fluorescence interference/quenching counterscreen; IC50, µM; 230 tested, under 10 active; AID 602182; call rule not given here;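 note: ABL1-eGFP fusion protein alone without its RIN1 binding partner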
* marks the source's active call; other numbers are inactive results; i = inactive; ? = inconclusive; . = no result shown. Cut-off read from the data, not from the text of the source, unless noted: active = inhibition above about 6.5%; inactive = the rest.

SMILES | SKN-1 block | Rce1 inhib | GRK2 aptamer HTS | Myeloid diff MLP | T cell HTS | Rin1-Abl PPI inh | Rin1-Abl confirm | GFP quench | others
Cc1cccc(OCCC(=O)NNC(=O)c2ccoc2C)c1 | -20 | . | 1 | i | 361 | 2 | . | .
Cc1cc(=O)n(C2CCS(=O)(=O)C2)[nH]1 (centres undefined) | 12 | i | 4 | i | 276 | 12* | 0 | -1
CS(=O)(=O)Oc1ccc2c(c1)O/C(=C\c1cccc([N+](=O)[O-])c1)C2=O | 6 | i | 1 | i | 205 | -1 | . | .
Cc1ccc2nc(C(Cl)(Cl)Cl)nc(N/N=C/c3ccc([N+](=O)[O-])cc3)c2c1 | 9 | . | . | i | . | 1 | . | .
O=C(c1ccc2c(c1)OCO2)N1CCN(c2ncccn2)CC1 | -9 | i | 0 | i | 101 | 5.3* | -1 | -3
Oc1c(CN2CCOCC2)cc(CN2CCOCC2)c(O)c1O | 5 | . | . | i | . | 23* | 7.0* | 6
COC(=O)c1oc2ccccc2c1-n1cccc1 | -14 | i | 0 | i | 99 | -1 | . | .
CCOC(=O)C1CCN(C(=O)c2cccc(NC3=NC4CS(=O)(=O)CC4S3)c2)CC1 (centres undefined) | 1 | i | 0 | i | 592 | 18* | 15* | -1
Cc1cccc(NC(=O)C2CCCN(S(=O)(=O)c3cccc4nonc34)C2)c1 (centres undefined) | 6 | i | 1 | i | 335 | 5 | . | .
Cc1ccc(C2(C)NC(=O)N(CC(=O)NNC(=O)c3ccccc3)C2=O)cc1 (centres undefined) | -7 | . | 2 | i | 416 | -3 | . | .
Cc1ccc2nc(NC(=O)C3CC3C)sc2c1 (centres undefined) | 18 | i | 1 | i | 168 | 3 | . | .
C#CCOCCOCCOCCNc1nc(N2CCOCC2)nc(N2CCN(C(=O)[C@H](Cc3ccc(O)cc3)n3cc([C@@H](N)CC(C)C)nn3)CC2)n1 | 24 | i | 5 | i | i | 14* | 15* | 0
O=C(Nc1ccn(CCCN2CCC(N3CCOCC3)CC2)c(=O)n1)OCc1ccccc1 | -1 | . | . | i | . | 11* | 6.9* | -1
O=C1N(c2ccc(Cl)cc2)C(c2ccccc2)N2CCCN12 (centres undefined) | 3 | i | 0 | i | 226 | 8.3* | 12* | 0
OCCCNc1ncnc2c1ncn2[C@H]1CN(Cc2ccc(-c3ccccc3)cc2)C[C@@H](CO)O1 | -4 | . | . | i | . | 19* | 22* | 0 | GFP quench dose=>68
CCc1ccc(OCC(O)CN2CCN(c3ccccn3)CC2)cc1 (centres undefined) | -10 | i | 1 | i | 165 | 1 | . | .
C[N+]1(C)CC2=Cc3ccccc3CC2C1 (centres undefined) | 3 | i | 0 | i | 425 | 0 | . | .
COc1cccc(C(=O)c2ncc(C(F)(F)F)cc2Cl)c1 | 7 | i | 1 | i | 175 | 13* | -3 | 0
CCOC(=O)CCCCC(=O)c1[nH]c(=O)[nH]c1Cn1ccnc1 | 11 | i | 1 | i | 255 | 28* | 30* | 0 | GFP quench dose=>68
CC(=O)NC1=NN(C(C)=O)C(c2ccccn2)S1 (centres undefined) | -5 | i | 0 | i | 621 | 3 | . | .
N#CCC(=O)Nc1ccc(C(=O)NCCc2c[nH]c3ccccc23)cc1 | 12 | i | 0 | . | 136 | -5 | . | .
COc1ccc(NS(=O)(=O)c2cc(N)ccc2N2CCOCC2)cc1 | 8 | i | 3 | i | 487 | 8.3* | 0 | -1
O=C(NNC(=O)c1ccc(NC(=O)c2ccccc2)cc1)c1ccccc1 | -5 | i | 0 | i | 142 | 2 | . | .
COc1ccc(/C=C/CN2CCC(Oc3ccc(C(=O)N4CCCCC4)cc3)CC2)cc1 | 1 | i | 0 | i | 577 | 7.2* | 3 | -1
Nc1c(C(=O)NCc2ccccc2)c2nc3ccccc3nc2n1CCCN1CCOCC1 | 10 | i | 2 | i | 404 | -6 | . | .
